Screening results (PubChem)
DENV2 CPE rescue: inhibitors of DENV2 cytopathic effect, primary screen, cell-based, plate reader, single concentration. DENV2-infected cells, cytopathic effect rescue. CPE inhibition, % at 9.99 µM. 350,000 compounds, 1.7% hits. AID 651640, 2012; in the data active = CPE inhibition above about 20%, passing the limit was not always enough; inconclusive = no clear call, values can overlap the other calls; tested in BHK-21 cells;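 also: 0% = median of neutral control wells and 100% = median of positive control wells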
CFTR F508del cor: F508del CFTR correction, initial screen, CFBE line, single point. CFBE cells, YFP halide quenching; stimulated with forskolin plus potentiator P3; % fluorescence drop versus neutral controls. activity (quench increase), % at 7.58 µM. 350,000 compounds, 0.36% hits. AID 720511, 2013;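 active = mean added fluorescence quench of at least 8% versus neutral control, with both replicates also reaching 8%; inconclusive = only one of the mean or replicate conditions met; inactive = mean below 8% and not both replicates reaching 8%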;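 also: cells transiently co-express mutant CFTR-F508del with the halide-sensitive YFP; corrector assay measuring rescue of mutant channel to the surface after 24 h compound exposure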
Cneo AK release: Cryptococcus neoformans cell lysis inducers, primary screen, AK release luminescence, single concentration | C. neoformans lysis, adenylate kinase release luminescence, 4 h; normalised: neutral wells 0, clomiphene wells 100 | lysis activity, % at 15 µM | 360,000 compounds, 0.2% hits | AID 651654, 2012;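 active = mean lysis activity across replicates of at least 80%, whatever share of replicates individually reach that level; inactive = mean lysis activity below 80%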
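Test system: log-phase Cryptococcus neoformans yeast cells. Input: 5 × 10^6 yeast cells/mL. Medium: fresh YPD growth medium. Doses: single dose. Incubation: static 4 h at 37 °C with compound, 1 h detection. Measured by: luminescent adenylate kinase detection reagent. Read-out: signal increase indicating cell lysis. Benchmarks: Clomiphene.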
C2C12 statin: suppressors of statin myotoxicity in C2C12 myotubes, primary screen, cell-based, single point, plate reader; C2C12 myotubes + simvastatin, ATP luminescence, 48 h; scaled: DMSO 0, geranylgeraniol control 100; rescue of ATP level, % at 7.49 µM; AID 602340, 2012; 330,000 compounds, 0.78% hits;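 active = mean ATP rescue above about 67%, or every replicate alone reaching that limit, limit read from the data, passing the limit was not always enough; inconclusive = no clear call, values can overlap the other calls; inactive = mean under the limit and some replicate under it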;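 also: myotubes were challenged with 10 µM simvastatin during compound exposure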
PDI turbidity: inhibitors of human PDI, primary screen, biochemical, turbidity, single point, plate reader | PDI insulin aggregation turbidity, A650, 90 min | inhibition, % at 10 µM | 350,000 compounds, 0.052% hits;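 active = mean inhibition across replicates of 30% or more, whatever share of single replicates reach that level; inconclusive = mean inhibition below 30% while every single replicate reaches 30%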
Target sequence (P07237 whole entry, looked up): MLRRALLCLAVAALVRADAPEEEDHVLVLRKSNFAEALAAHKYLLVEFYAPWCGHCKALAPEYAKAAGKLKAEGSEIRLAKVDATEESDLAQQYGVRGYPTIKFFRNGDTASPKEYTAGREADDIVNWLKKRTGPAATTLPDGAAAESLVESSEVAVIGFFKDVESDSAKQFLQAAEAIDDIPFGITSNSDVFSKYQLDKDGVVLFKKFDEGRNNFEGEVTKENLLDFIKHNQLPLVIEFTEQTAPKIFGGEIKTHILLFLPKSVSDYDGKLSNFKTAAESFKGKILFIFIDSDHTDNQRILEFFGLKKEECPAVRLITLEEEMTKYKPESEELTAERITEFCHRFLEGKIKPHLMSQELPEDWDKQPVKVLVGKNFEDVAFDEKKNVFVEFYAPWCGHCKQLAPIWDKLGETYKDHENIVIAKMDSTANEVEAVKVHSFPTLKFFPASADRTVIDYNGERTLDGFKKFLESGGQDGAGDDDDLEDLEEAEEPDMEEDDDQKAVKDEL
ERp5 block: inhibitors of ERp5-driven insulin aggregation, primary screen, biochemical, turbidity, absorbance 650 nm, single point; Protein disulfide-isomerase A6 (Homo sapiens), Q15084; 350,000 compounds, 0.05% hits; inhibition, % at 9.99 µM; 90 min;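 active = mean replicate inhibition above about 25%, with every replicate also reaching it, limit read from the data, passing the limit was not always enough; inconclusive = only one of those two criteria met; inactive = neither criterion met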
The depositor's hits bear a star; ? = inconclusive; · = no result shown; ! = a repeat was not active. This is a sample that favours compounds with a hit; in the whole collection about 2.3% have one here.

SMILES | DENV2 CPE rescue | CFTR F508del cor | Cneo AK release | C2C12 statin | PDI turbidity | ERp5 block
C[C@H](CO)N1C[C@H](C)[C@@H](CN(C)Cc2ccc(C(F)(F)F)cc2)Oc2ccc(NS(=O)(=O)c3ccc(F)cc3)cc2CC1=O | 8 | 3 | 5 | 83* | · | -1
Cc1ccc(NC(=S)c2ccc(N(C)C)cc2)cc1 | · | · | · | -9 | 4 | ·
O=C1C=CCC(/C=C/c2ccccc2)O1 (stereo not given) | · | 15* | · | · | · | -1
C/C=C/c1ccc([C@@H]2[C@@H](CO)N(C(=O)CN(C)C)C23CN(C(=O)C2CCC2)C3)cc1 | -2 | 1 | · | · | · | 4
CCC(=O)N1[C@@H]2c3ccc(C4=CCCCC4)c(=O)n3C[C@H]1[C@H](CO)[C@H]2C(=O)N[C@H](C)c1ccccc1 | 93* | 2 | -2 | -14 | · | 5
C[C@@H]1CN([C@@H](C)CO)C(=O)c2cc(NS(=O)(=O)c3ccccc3)ccc2O[C@@H](C)CCCCO[C@@H]1CN(C)Cc1ccncc1 | 49* | 2 | 1 | · | · | -5
COC(=O)CSC1=C(C#N)C(c2ccc(F)cc2)CC(=O)N1 (stereo not given) | -7 | 2 | 1 | 7 | 1 | 6
C=CCOC(=O)C1=C(C)N=C2SCCC(=O)N2C1c1cccs1 (stereo not given) | · | · | 24 | 110* | 19 | ·
CCCNC(=O)[C@@H]1[C@@H](CO)[C@@H]2Cn3c(ccc(C4=CCCC4)c3=O)[C@H]1N2CCC(F)(F)F | 4 | 1 | 1 | -10 | · | 1
C[C@@H]1CCCCO[C@H](CN(C)C(=O)NC2CCCCC2)[C@@H](C)CN([C@@H](C)CO)C(=O)c2cc(NS(=O)(=O)c3cn(C)cn3)ccc2O1 | ? | -2 | 0 | 10 | · | 6
CCCCn1c(CN2CCN(c3cccc(Cl)c3)CC2)nc2c1c(=O)[nH]c(=O)n2C | -4 | 14* | 1 | -128 | 8 | 0
CC(C)Cc1ccc(C(C)C(N)=NCCc2ccccc2)cc1 (stereo not given) | 33* | 7 | 1 | -74 | 1 | 1
C[C@@H]1CN([C@H](C)CO)C(=O)c2cc(NC(=O)C3CCCCC3)ccc2O[C@@H](C)CCCCO[C@H]1CN(C)Cc1ccc2c(c1)OCO2 | -4 | 4 | -1 | -104 | · | 6
COc1cc(OC)cc(-c2c(-c3cccs3)c3cc(-c4ccn[nH]4)ccc3n2C)c1 | 33* | 1 | -1 | 2 | -3 | 5
CO[C@H]1CN(C)C(=O)c2cc(NC(=O)Nc3ccc(Cl)cc3)ccc2OC[C@H](C)N(C)C[C@@H]1C | 50* | 0 | -9 | -82 | · | 2
O=C(C[C@H]1CC[C@H]2[C@@H](COC[C@H](O)CN2Cc2ccccc2F)O1)N1CCc2ccccc2C1 | 28* | -5 | 77 | 9 | · | -3
CCC(=O)Nc1ccc2c(c1)C(=O)N(C)C[C@H](OC)[C@@H](C)CN(C(C)=O)[C@@H](C)CO2 | 54* | · | 0 | 2 | · | -1
Cc1cc2c3c(c1)C1(SCC(=O)N1c1ccc(F)cc1)C(=O)N3C(C)(C)CC2C (stereo not given) | · | · | 0 | 110* | -4 | ·
O=C(Cc1ccncc1)Nc1ccc2c(c1)[C@H]1C[C@@H](CC(=O)N3CCCCC3)O[C@@H](CO)[C@H]1O2 | 2 | -1 | 14 | -5 | · | 5
COc1ccccc1NC(=O)N1CC(=O)N2[C@@H](CO)[C@H](c3ccc(C#Cc4ccc(F)cc4)cc3)[C@@H]2C1 | 33* | 0 | · | · | · | 2
COc1ccc(COc2ccccc2C(N)=O)cc1F | 7 | · | 3 | 109* | -16 | 4
COCCCN1C(=O)[C@@]2(Cc3ccccc31)c1ccccc1C(=O)N(C1CCCCC1)[C@H]2c1ccc(CO)cc1 | -1 | -2 | -1 | · | · | 2
CCC[C@@H]1CCCO[C@@](C(=O)NCc2ccccn2)(C(F)(F)F)C1 | 69* | 0 | -5 | -12 | 3 | -4
Cc1cc(=O)[nH]c(SCC(=O)NC2CCCCCC2)n1 | 0 | -2 | 0 | 72* | -23 | 4
C[C@H](CO)N1C[C@H](C)[C@@H](CN(C)Cc2ccc3c(c2)OCO3)Oc2c(NC(=O)C3CCCCC3)cccc2C1=O | 122*! | 1 | -1 | -22 | 12 | -4
SMILES | DENV2 CPE rescue | CFTR F508del cor | Cneo AK release | C2C12 statin | PDI turbidity | ERp5 block
CCN(C[C@H]1N[C@@](CC)(C(=O)OC)[C@H]2C(=O)N(Cc3ccccc3)C(=O)[C@@H]12)C(=O)COc1ccccc1 | 66* | 1 | 1 | 3 | -2 | 4
Cc1cc(C)cc(-n2c(O)c(C=NC3CCS(=O)(=O)C3)c3ccccc3c2=O)c1 (stereo not given) | · | · | -4 | -11 | -3 | ·
CC12CCC(=O)N1C(C(=O)Nc1ccc(S(=O)(=O)N3CCCCC3)cc1)CS2 (stereo not given) | 32* | 0 | · | 0 | -11 | 2
Cc1nc(N2CCC3(CC2)OCCO3)c2nnn(Cc3ccccc3F)c2n1 | · | · | -1 | 130* | -26 | ·
COc1cccc(CNC(=O)[C@@H]2CCCN2C(=O)[C@H]2CCCCN2C(=O)c2ccc(Cl)cc2)c1 | 78* | -5 | · | · | · | -4
Cc1ccc(S(=O)(=O)N(C)C[C@H]2Oc3ncc(Br)cc3C(=O)N([C@H](C)CO)C[C@H]2C)cc1 | -2 | -1 | 0 | -3 | · | -4
CC(C)NC(=O)N[C@H]1C[C@@H]2O[C@@H](CO)CC[C@@H]2O[C@@H]1CCc1ccc(-c2ccccc2F)cc1 | 1 | 1 | · | · | · | 4
C[C@H]1CN([C@@H](C)CO)C(=O)Cc2cc(NC(=O)CCCCCC(=O)Nc3ccccc3N)ccc2O[C@H]1CN(C)Cc1ccc(Cl)c(Cl)c1 | -8 | 1 | 0 | 105* | · | 2
CCOC(=O)c1sc(NC(=O)c2c(C)nn(Cc3ccccc3)c2C)cc1C | · | · | -1 | 102* | 4 | ·
COc1ccc(CNC(=O)C2CCCN(S(=O)(=O)c3ccc4c(c3)C(C)(C)C(=O)N4C)C2)cc1 (stereo not given) | -5 | -1 | -1 | 17 | -8 | -1
C/C(=N\NC(=O)c1nnn(-c2nonc2N)c1-c1ccccc1)c1cccnc1 | 96* | 1 | -1 | · | 14 | -6
CCS(=O)(=O)Nc1ccc2c(c1)C(=O)N(C)[C@@H]1CC[C@H](CC(=O)Nc3ccccc3)O[C@H]1CO2 | -3 | 0 | 0 | -20 | · | -2
CC1(C(=O)NCc2cccs2)Cc2c(-c3ccc4c(c3)OCO4)ccnc2O1 (stereo not given) | 11 | 9.5* | -13 | -40 | -3 | -5
O=C(CSc1nc2ccccc2c(=O)n1CC1CCCO1)Nc1ccccc1Cl (stereo not given) | -3 | 3 | -1 | 79* | -3 | -5
CCNC(=O)Nc1ccc2c(c1)C(=O)N(C)[C@H]1CC[C@H](CC(=O)NCc3ccc(F)cc3)O[C@@H]1CO2 | 2 | 1 | -9 | 1 | · | -5
